# Test results taken from ChEMBL document CHEMBL2040797, “Synthesis of benzimidazoles bearing oxadiazole nucleus as anticancer agents” (2012).
# Key:
# Type in all cases: functional
# A498 = test: Cytotoxicity against human A498 cells after 48 hrs by sulforhodamine B assay; conditions: A498, 48 h
# Method in brief: (§1)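 NCI 60-panel screen. Cells were grown in RPMI 1640 with 5% FBS and L-glutamine and plated at 5000–40,000 cells/well according to doubling time. They were preincubated 24 h at 37 °C, 5% CO2, then exposed 48 h to five 10-fold dilutions. Adherent cells were fixed with cold TCA, final 10%; suspension cells were fixed after settling. Cells were stained with 0.4% SRB and read at 515 nm. Tz/C/Ti growth curves gave GI50, TGI and LC50.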
# 786-0 = test: Cytotoxicity against human 786-0 cells after 48 hrs by sulforhodamine B assay; conditions: 786-0, 48 h; method in brief: as §1
# SF-539 = test: Growth inhibition of human SF539 cells at 10 uM after 48 hrs by sulforhodamine B assay; conditions: SF-539, 48 h, read-out: GI
# Method in brief: (§2)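 NCI one-dose primary screen at 10 (printed mM) across the 60-line panel. Cells in RPMI 1640 with 5% FBS and 2 mM L-glutamine, plated at 5000–40,000 cells/well and incubated 24 h before dosing. Exposure 48 h at 37 °C, 5% CO2. Adherent cells were fixed with cold TCA, suspension cells fixed after settling. SRB stain, absorbance 515 nm. Reported as percent growth of treated cells relative to control.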
# LOX IMVI = test: Growth inhibition of human LOXIMVI cells at 10 uM after 48 hrs by sulforhodamine B assay; conditions: read-out: GI; method in brief: as §2
# BT-549 = test: Cytotoxicity against human BT549 cells after 48 hrs by sulforhodamine B assay; conditions: BT-549, 48 h; method in brief: as §1
# M14 = test: Cytotoxicity against human M14 cells after 48 hrs by sulforhodamine B assay; conditions: M14, 48 h; method in brief: as §1
# SNB-19 = test: Cytotoxicity against human SNB19 cells after 48 hrs by sulforhodamine B assay; conditions: SNB-19, 48 h; method in brief: as §1
# SF-268 = test: Growth inhibition of human SF268 cells at 10 uM after 48 hrs by sulforhodamine B assay; conditions: SF-268, 48 h, read-out: GI; method in brief: as §2
# OVCAR-5 = test: Growth inhibition of human OVCAR5 cells at 10 uM after 48 hrs by sulforhodamine B assay; conditions: OVCAR-5, 48 h, read-out: GI; method in brief: as §2
# SW-620 = test: Growth inhibition of human SW620 cells at 10 uM after 48 hrs by sulforhodamine B assay; conditions: SW-620, 48 h, read-out: GI
# Method in brief: (§3)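 NCI-60 single-dose screen. Cells grown in RPMI 1640 with 5% FBS and L-glutamine, plated at 5000–40,000 cells/well by doubling time, and preincubated 24 h at 37 °C, 5% CO2. Compound stocks in DMSO, added at one concentration, then incubated 48 h. Adherent cells fixed with cold TCA (10% final), stained with 0.4% SRB, dye solubilized in 10 mM Tris base, A515 read. Reported as percent growth relative to untreated control.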
# PC-3 = test: Cytotoxicity against human PC3 cells after 48 hrs by sulforhodamine B assay; conditions: PC-3, 48 h; method in brief: as §1
# OVCAR-4 [1] = test: Growth inhibition of human OVCAR4 cells at 10 uM after 48 hrs by sulforhodamine B assay; conditions: OVCAR-4, 48 h, read-out: GI; method in brief: as §2
# HT-29 = test: Growth inhibition of human HT-29 cells at 10 uM after 48 hrs by sulforhodamine B assay; conditions: HT-29, 48 h, read-out: GI; method in brief: as §2
# Malme-3M [2] = test: Cytotoxicity against human MALME-3M cells after 48 hrs by sulforhodamine B assay; method in brief: as §1
# OVCAR-3 [3] = test: Cytotoxicity against human OVCAR3 cells after 48 hrs by sulforhodamine B assay; conditions: OVCAR-3, 48 h; method in brief: as §1
# OVCAR-3 [4] = test: Growth inhibition of human OVCAR3 cells at 10 uM after 48 hrs by sulforhodamine B assay; conditions: OVCAR-3, 48 h, read-out: GI; method in brief: as §2
# MOLT-4 = test: Growth inhibition of human MOLT4 cells at 10 uM after 48 hrs by sulforhodamine B assay; conditions: MOLT-4, 48 h, read-out: GI; method in brief: as §2
# KM12 = test: Growth inhibition of human KM12 cells at 10 uM after 48 hrs by sulforhodamine B assay; conditions: KM12, 48 h, read-out: GI; method in brief: as §2
# MCF7 = test: Cytotoxicity against human MCF7 cells after 48 hrs by sulforhodamine B assay; conditions: MCF7, 48 h; method in brief: as §1
# CAKI-1 = test: Growth inhibition of human Caki1 cells at 10 uM after 48 hrs by sulforhodamine B assay; conditions: CAKI-1, 48 h, read-out: GI; method in brief: as §2
# A549 = test: Cytotoxicity against human A549 cells after 48 hrs by sulforhodamine B assay; conditions: A549, 48 h; method in brief: as §1
# HCT-15 = test: Cytotoxicity against human HCT15 cells after 48 hrs by sulforhodamine B assay; conditions: HCT-15, 48 h; method in brief: as §1
# SR = test: Cytotoxicity against human SR cells after 48 hrs by sulforhodamine B assay; method in brief: as §1
# OVCAR-4 [5] = test: Cytotoxicity against human OVCAR4 cells after 48 hrs by sulforhodamine B assay; conditions: OVCAR-4, 48 h; method in brief: as §1
# T47D = test: Cytotoxicity against human T47D cells after 48 hrs by sulforhodamine B assay; method in brief: as §1
# Malme-3M [6] = test: Growth inhibition of human MALME-3M cells at 10 uM after 48 hrs by sulforhodamine B assay; conditions: read-out: GI; method in brief: as §2
# MDA-MB-231 = test: Cytotoxicity against human MDA-MB-231 cells after 48 hrs by sulforhodamine B assay; conditions: MDA-MB-231, 48 h; method in brief: as §1
# TK-10 = test: Growth inhibition of human TK10 cells at 10 uM after 48 hrs by sulforhodamine B assay; conditions: TK-10, 48 h, read-out: GI; method in brief: as §3
# RPMI-8226 = test: Cytotoxicity against human RPMI8226 cells after 48 hrs by sulforhodamine B assay; conditions: RPMI-8226, 48 h; method in brief: as §1
# NCI-H23 = test: Cytotoxicity against human NCI-H23 cells after 48 hrs by sulforhodamine B assay; conditions: NCI-H23, 48 h; method in brief: as §1
# [7] = read-out: LC50 (the source's name)
compound,measurement,setting,value
O=C(CCc1nnc(-c2ccc(Cl)cc2Cl)o1)c1nc2ccccc2[nH]1,GI50,A498,1.53 µM
same,TGI,A498,10.1 µM
same,CC50,A498; [7],100 µM
same,GI50,786-0,10.7 µM
same,TGI,786-0,45.5 µM
same,CC50,786-0; [7],100 µM
same,inhibition of growth at 10 µM,SF-539,4.76%
same,inhibition of growth at 10 µM,LOX IMVI,44.9%
same,GI50,BT-549,7.54 µM
same,TGI,BT-549,92.5 µM
same,CC50,BT-549; [7],100 µM
same,GI50,M14,5.86 µM
same,TGI,M14,31.5 µM
same,CC50,M14; [7],100 µM
same,GI50,SNB-19,17.4 µM
same,TGI,SNB-19,100 µM
same,CC50,SNB-19; [7],100 µM
same,inhibition of growth at 10 µM,SF-268,31.9%
same,inhibition of growth at 10 µM,OVCAR-5,18.9%
same,inhibition of growth at 10 µM,SW-620,64.2%
same,GI50,PC-3,3.71 µM
same,TGI,PC-3,100 µM
same,CC50,PC-3; [7],100 µM
same,inhibition of growth at 10 µM,OVCAR-4 [1],41.2%
same,inhibition of growth at 10 µM,HT-29,90.6%
same,GI50,Malme-3M [2],13 µM
same,TGI,Malme-3M [2],52.6 µM
same,CC50,Malme-3M [2]; [7],100 µM
same,GI50,OVCAR-3 [3],5.63 µM
same,TGI,OVCAR-3 [3],24.8 µM
same,CC50,OVCAR-3 [3]; [7],90.7 µM
same,inhibition of growth at 10 µM,OVCAR-3 [4],33.6%
same,inhibition of growth at 10 µM,MOLT-4,79.3%
same,inhibition of growth at 10 µM,KM12,71.3%
same,GI50,MCF7,4.57 µM
same,TGI,MCF7,100 µM
same,CC50,MCF7; [7],100 µM
same,inhibition of growth at 10 µM,CAKI-1,40.2%
same,GI50,A549,10.4 µM
same,TGI,A549,100 µM
same,CC50,A549; [7],100 µM
same,GI50,HCT-15,5.13 µM
same,TGI,HCT-15,48.6 µM
same,CC50,HCT-15; [7],100 µM
same,GI50,SR,2.63 µM
same,TGI,SR,15.2 µM
same,CC50,SR; [7],100 µM
same,GI50,OVCAR-4 [5],5.93 µM
same,TGI,OVCAR-4 [5],100 µM
same,CC50,OVCAR-4 [5]; [7],100 µM
same,GI50,T47D,3.34 µM
same,TGI,T47D,60 µM
same,CC50,T47D; [7],100 µM
same,inhibition of growth at 10 µM,Malme-3M [6],20.7%
same,GI50,MDA-MB-231,2.68 µM
same,TGI,MDA-MB-231,42.6 µM
same,CC50,MDA-MB-231; [7],100 µM
same,inhibition of growth at 10 µM,TK-10,36%
same,GI50,RPMI-8226,3.61 µM
same,TGI,RPMI-8226,23.3 µM
same,CC50,RPMI-8226; [7],100 µM
same,GI50,NCI-H23,3.23 µM
same,TGI,NCI-H23,63.2 µM
same,CC50,NCI-H23; [7],100 µM
